Screens deposited in PubChem by The Scripps Research Institute Molecular Screening Center.
ASAP1 GAP inh: inhibitors of human ASAP1 ArfGAP activity, primary screen, biochemical, fluorescence polarization; Arf-GAP with SH3 domain, ANK repeat and PH domain-containing protein 1 (Homo sapiens), …; ASAP1-stimulated ARF1 GTP hydrolysis, GDP FP detection; inhibition, % at 16.5 µM; 0.19% of 360,000 active; AID 624377, 2012; in the data active = inhibition above about 25%;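 also: 0% = vehicle with enzyme and substrate and 100% = no enzyme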
PLC-gamma1 inh: PLC-gamma1 enzyme inhibitors, primary screen, biochemical, fluorescence, purified enzyme | 1-phosphatidylinositol 4,5-bisphosphate phosphodiesterase gamma-1 (Homo sapiens), P19174 | fluorogenic substrate | inhibition, % at 12.2 µM | 0.84% of 370,000 active; in the data active = inhibition above about 9.5%
sPLA2-III inh: human group III sPLA2 inhibitors, primary screen, biochemical, QFRET, BODIPY PC-A2 liposome substrate; Group 3 secretory phospholipase A2 (Homo sapiens), Q9NZ20; 0.56% of 370,000 active; QFRET BODIPY PC-A2 liposome hydrolysis, fluorescence; AID 743126, 2013; inhibition, % at 12.2 µM;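 active = inhibition above mean plus 3 SD of compounds lying within the high and low control bounds, cut at about 19% in these data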;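 also: 0% = median of test compound wells and 100% = no enzyme DMSO wells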
PLC-beta3 inh: human PLC-beta3 inhibitors, primary screen, biochemical, fluorescence. inhibition, % at 12.2 µM. 1-phosphatidylinositol 4,5-bisphosphate phosphodiesterase beta-3 (Homo sapiens), Q01970. Purified PLC-beta3, fluorogenic substrate. 0.18% of 370,000 active. AID 720704, 2013; in the data active = inhibition above about 11%;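 also: 0% = median of compound wells on plate and 100% = full blocker control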
ARFGAP1 inh: inhibitors of rat ARFGAP1 GAP activity, primary screen, biochemical, fluorescence polarization, GDP tracer | ADP-ribosylation factor GTPase-activating protein 1 (Rattus norvegicus), Q62848 | inhibition, % at 16.5 µM | 0.26% of 360,000 active | Arfgap1-stimulated ARF1 GTP hydrolysis, GDP FP detection;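 active = inhibition above a per-plate limit, mean inhibition of low control wells plus 3 SD, cut at about 25% in these data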;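 also: 0% = DMSO wells with enzyme and 100% = wells lacking Arfgap1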
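material = rat Arfgap1 catalytic domain, aa 1-136 | also added = human ARF1(Δ1-17)-GTP substrate | compound dosing = one concentration, 16.5 µM, DMSO 1.26% | times = GTP hydrolysis reaction 2 h at 25 °C | measured by = FP, GDP Alexa 633 tracer displaced from anti-GDP antibody, 620/688 nm | evaluation = percent inhibition of Arfgap1-stimulated GTP hydrolysis | replication = single well per compound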
ARFGAP1 confirm: ARFGAP1 inhibitor hit confirmation, biochemical, fluorescence polarization, triplicate; shares compounds with ARFGAP1 inh; ARFGAP1-stimulated ARF1 GTP hydrolysis, GDP tracer FP; inhibition, % at 16.5 µM; 30% of 890 active;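 active = average inhibition over triplicates above the hit cutoff set in the earlier primary screen, cut at about 25% in these data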;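 also: 0% = Arfgap1 plus ARF1-GTP with DMSO and 100% = wells lacking Arfgap1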
* marks the source's active call; other numbers are inactive results; i = inactive; . = not tested or not shown. The list is not random: actives were taken first. Their share in the collection is about 1.9%.

SMILES	ASAP1 GAP inh	PLC-gamma1 inh	sPLA2-III inh	PLC-beta3 inh	ARFGAP1 inh	ARFGAP1 confirm
COC(=O)[C@]12C[C@H](CC(=O)NCCCCc3ccccc3)C(=O)N(CCC3=CCCCC3)C1=C[C@H](COCc1ccccc1)O[C@@H]2C	11	-2	-12	1	-1	.
Cc1cc(=O)oc(C)c1C(=O)N1CCN(C)CC1	13	-1	-1	3	25*	-1
CCOC(=O)CC[C@@H]1CC[C@]2(CCCN(S(=O)(=O)c3ccccc3)C2)O1	.	-1	1	0	.	.
CC(C)NC(=O)N(O)C1N(C(C)C)C(=O)N(Cc2ccc3c(c2)OCO3)C1(C)C (stereo not given)	-8	2	-3	-3	6	.
COC(=O)c1cc(-c2ccc(Cl)s2)c(=O)n2c1CCC2	.	-80	0	-96	.	.
O=C(NCCc1ccccc1)OCc1cn(Cc2cccc(Cl)c2)nn1	.	-3	-6	0	.	.
Cc1c(NC(=O)COc2cccc(Cl)c2Cl)c(=O)n(-c2ccccc2)n1C	6	2	5	10	-7	.
O=C(c1c(F)cccc1F)N1CCC(Oc2cccnc2)CC1	.	1	3	-2	.	.
C[C@@H]1ON(C)[C@H]2C[C@H]3c4[nH]c5c(-c6cc(Cl)cc(Cl)c6)cccc5c4CCN3C(=O)[C@@H]12	8	-41	2	-59	3	.
CCN(CC)CCOC(=O)c1ccc(N/C=C(/C#N)c2nc(-c3ccc4c(c3)OCO4)cs2)cc1	8	-5	-15	-16	32*	73*
Oc1ccc2c(c1)oc1cc(O)ccc12	1	-37	-20	-46	-5	.
COc1ccc2cc(C(=O)/C=C/c3cc(OC)c(O)c(OC)c3)ccc2c1	14	-31	-10	-56	26*	13
CCN1CCN(c2ccc(S(=O)(=O)N3CCCCC3)cc2NC(=O)/C=C/c2ccc([N+](=O)[O-])cc2)CC1	29*	2	-10	-19	42*	45*
COc1ccc(-c2nc(CS(=O)(=O)CC(=O)Nc3cccc(C(C)=O)c3)c(C)o2)cc1	16	-3	-22	-9	27*	12
CCS(=O)(=O)C(=C1NCCO1)S(=O)(=O)CC	-1	2	7	-3	25*	-4
COc1cc(/C=C(\C#N)c2ccccn2)ccc1OCC(=O)Nc1c(Cl)cccc1Cl	10	-15	-9	-17	29*	31*
O=C(OCC(=O)N1CCN(C(=O)c2ccco2)CC1)c1cc(-c2ccc(Cl)c(Cl)c2Cl)nc2ccccc12	25	1	4	5	36*	45*
Cc1ccccc1Nc1c([N+](=O)[O-])cncc1[N+](=O)[O-]	2	8	11	3	27*	1
CN(C)c1ccc(S(=O)(=O)N2CCCCC2)cc1NC(=O)C1CSC2(C)CCC(=O)N12 (stereo not given)	-16	3	-1	-2	-4	.
O=C(CSc1nnc(COc2ccc(Cl)cc2)o1)NC1CC2CCC1C2 (stereo not given)	0	0	11	-10	30*	3
CN(CC(=O)NCCN1CCN(Cc2ccccc2)CC1)S(=O)(=O)c1cccc2nsnc12	-6	1	-1	1	-8	.
O=C(Cn1c2ccc(F)cc2c2nc3n(c(=O)c21)CCS3)Nc1ccc(Cl)cc1F	20	0	-1	-9	42*	57*
Cc1ccc2[nH]c3c(=O)n(CC(=O)Nc4ccccc4N4CCN(C)CC4)ncc3c2c1	8	-2	-6	-13	25*	48*
CN[C@H]1C[C@H]2c3[nH]c4c(-c5ccc6c(c5)OCO6)cccc4c3CCN2C[C@H]1[C@H](C)O	.	-7	0	-8	.	.
COC(=O)C1CN(C2CCCC2)CCS(=O)(=O)N1Cc1cn(Cc2ccccc2)nn1 (stereo not given)	.	2	0	1	.	.
SMILES	ASAP1 GAP inh	PLC-gamma1 inh	sPLA2-III inh	PLC-beta3 inh	ARFGAP1 inh	ARFGAP1 confirm
CCOC(=O)[C@]12CCCC3=C1N(CCC3)C(=O)[C@@H](CC(=O)N1CCN(C(=O)C3CC3)CC1)C2	.	2	10	1	.	.
CCn1c(COc2ccccc2)nnc1SCC(=O)Nc1ccc(Oc2ccccc2)cc1	.	3	-3	2	.	.
CCOC(=O)Cc1cc(=O)c2cc(C)ccc2[nH]1	1	2	-32	-1	39*	-3
Cc1ccccc1C(=O)N1CCN(c2ncccn2)CC1	-9	-3	-2	-11	70*	2
Nc1ccc(C(=O)OCC(=O)N2c3ccccc3Sc3ccccc32)cc1[N+](=O)[O-]	0	5	-8	6	2	.
CCSCCOC(=O)C1=C(C)NC(=O)NC1c1cccc(OC)c1OC (stereo not given)	1	0	3	-1	26*	1
COc1ccc(C(c2ccc(OC)cc2)N2CCN(C(=O)c3noc(C)c3[N+](=O)[O-])CC2)cc1	.	4	-49	2	.	.
CCCCNC(=O)C[C@H]1C[C@@]2(C(=O)OC)C(=C[C@H](C(C)C)O[C@@H]2C2CC2)N(Cc2cccc3ccccc23)C1=O	.	3	-9	2	.	.
O=C(CCc1ccccc1)N[C@H]1[C@@H](OC(=O)C2CC2)CCC[C@@]12C(=O)N(Cc1ccccc1)c1ccccc12	.	7	0	8	.	.
O=C(/C=C/c1ccc(Cl)cc1)NC1CC2CCC1C2 (stereo not given)	8	2	3	3	-6	.
CCOc1c(Cl)cc(CNCC(C)C)cc1OC	-5	-2	3	1	-1	.
COCC(=O)N[C@@H]1C[C@@H]2O[C@H](CO)CC[C@@H]2O[C@@H]1CCc1ccc(-c2ccccc2)cc1	.	1	-2	-3	.	.
C=CCn1c(=NC(=O)c2cccs2)sc2cccc(OC)c21	-1	-152	2	-233	31*	0
CNS(=O)(=O)c1cccc(C(=O)NCC(c2cccs2)N2CCOCC2)c1 (stereo not given)	2	-2	2	-7	26*	-1
Cc1ccc(C(=O)N[C@@H](C)CN2C3=NC[C@H](C(C)C)N3C[C@H]2Cc2ccc(O)cc2)cc1Br	-2	3	-14	-1	26*	10
COC(=O)c1nnn(-c2cccc(Cl)c2)c1C(=O)OC	-1	1	3	-11	25*	5
COc1ccc(-c2cc(-c3nnc(SCC(=O)N4CCOCC4)n3N)[nH]n2)cc1	.	1	-2	3	.	.
Cc1nc2ccccn2c1C(=O)N/N=C/c1ccc2c(c1)OCO2	6	-3	-4	0	-9	.
